In ChEMBL document CHEMBL1800041, “Bioactive terpenes from Spongia officinalis” (J Nat Prod, 2011):
Active and inactive are the calls of the source. The calls are words filed in the database; no cut-off is given here.

What was measured:
Type in all cases: functional, organism-based
Candida albicans = experiment: Antifungal activity against Candida albicans by broth macrodilution method
In short: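 Broth macrodilution following NCCLS document M27-P guidelines for antifungal susceptibility testing of yeast.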

Staphylococcus aureus [1] = experiment: Antibacterial activity against Staphylococcus aureus by broth macrodilution method
In short: (§1)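 Broth macrodilution as in the antifungal test (NCCLS M27-P guideline). The medium was changed to Luria-Bertani (10 g/L Bactotryptone, 5 g/L Bactoyeast, 10 g/L NaCl, pH 7.5), and incubation was at 37 °C for 24 h.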

Escherichia coli = experiment: Antibacterial activity against Escherichia coli by broth macrodilution method; in short: as §1
Staphylococcus aureus [2] = experiment: Antibacterial activity against Staphylococcus aureus at 100 ug/mL by broth macrodilution method

For C[C@H](CCCc1ccoc1)CC(=O)C[C@@H](C)CCCc1ccoc1, the Activity (Candida albicans) was “inactive”, the Activity (Staphylococcus aureus [1]) was “inactive” and the Activity (Escherichia coli) was “inactive”.

C/C(=C\CCc1ccoc1)C[C@H](O)C[C@@H](C)CCCc1ccoc1 was tested, and the Activity (Candida albicans) was “inactive”, the Activity (Staphylococcus aureus [1]) was “inactive” and the Activity (Escherichia coli) was “inactive”.

For COC(=O)/C(C)=C/CC/C(=C/CC/C(C)=C/CC/C(C)=C/CCc1ccoc1)C(=O)O, the Activity (Staphylococcus aureus [2]) was “Active”, the Activity (Candida albicans) was “inactive” and the Activity (Escherichia coli) was “inactive”.

C/C(=C\CCc1ccoc1)CC/C=C(\C)CCCC1=CC(=O)OC1 was tested, and the Activity (Candida albicans) was “inactive”, the Activity (Staphylococcus aureus [1]) was “inactive” and the Activity (Escherichia coli) was “inactive”.

C/C(=C\CCc1ccoc1)CC(=O)C[C@@H](C)CCCc1ccoc1 was tested, and the Activity (Candida albicans) was “inactive”, the Activity (Staphylococcus aureus [1]) was “inactive” and the Activity (Escherichia coli) was “inactive”.

With C/C(=C\CCc1ccoc1)CC/C=C(\C)CCCc1ccoc1 the Activity (Candida albicans) was “inactive”, the Activity (Staphylococcus aureus [1]) was “inactive” and the Activity (Escherichia coli) was “inactive”.

With COC(=O)/C(=C\CC/C(C)=C/CC/C(C)=C/CCc1ccoc1)CC/C=C(\C)C(=O)O the Activity (Candida albicans) was “inactive”, the Activity (Staphylococcus aureus [1]) was “inactive” and the Activity (Escherichia coli) was “inactive”.
